Laboratory results reported in ChEMBL document CHEMBL4825712.
Activity calls are given as the source filed them. The calls are words filed in the database; no cut-off is given here.

Experiments:
[1] = test system: A549; experiment: Cytotoxicity against human A549 cells by MTT assay; assay type: cell-based
Outline: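 MTT assay run according to the manufacturer's instructions, concurrently with NP immunostaining of infected A549 cultures.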

[2] = test system: Influenza A virus; experiment: Antiviral activity against Influenza A virus A/WSN/33(H1N1)-PB2-Nanoluc virus infected in human A549 cells assessed as decrease in Nano-luc pretreated for 2 hr followed viral infection incubated for 24 hrs by Nano-Glo luminescence assay; assay type: functional, organism-based; conditions: A/WSN/1933(H1N1)
Outline: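 A549 cells were treated with a range of compound concentrations for 2 h, then infected with WSN-PB2-Nanoluc (NanoLuc fused to PB2) at MOI 0.02 for 24 h. Cells were lysed in Renilla lysis buffer and luminescence read with Nano-Glo substrate on equal lysate volumes. IC50 was derived from the dose-response.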

[3] = test system: Influenza A virus; experiment: Antiviral activity against Influenza A virus A/California/07/2009 (HIN1) infected in human A549 cells assessed as reduction in infected cells up to 25 uM pretreated for 1 hr; assay type: functional, organism-based; conditions: A/California/07/2009(H1N1), dose microM <=25, time 1.0 hrs
[4] = test system: Influenza A virus; experiment: Antiviral activity against Influenza A virus A/Wyoming/03/2003 (H3N2) infected in human A549 cells assessed as reduction in infected cells up to 25 uM pretreated for 1 hr; assay type: functional, organism-based; conditions: dose microM <=25, time 1.0 hrs
[5] = test system: Influenza A virus; experiment: Antiviral activity against Influenza A virus A/WSN/33(H1N1) infected in human A549 cells assessed as viral replication measured after 24 hrs by immunofluorescence microscopy; assay type: functional, organism-based; conditions: A/WSN/1933(H1N1); for IC50: A549, 24 h; for IC90: A549, time 24 hrs
Outline: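 A549 cells were infected with A/WSN/33 at MOI 0.01 for 24 h, then fixed in 4% formaldehyde and permeabilized with 0.1% Triton X-100. They were immunostained for NP with an Alexa-488 secondary plus DAPI and imaged on an image cytometer. Percent infection = NP-positive cells divided by total cells.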

[6] = Selectivity index, ratio of CC50 for human A549 cells to IC50 for antiviral activity against Influenza A virus A/WSN/33(H1N1) infected in human A549 cells; assay type: toxicity, cell-based; conditions: read-out: Selectivity Index
Outline: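 Ratio of CC50 to IC50. IC50 came from A549 cells pretreated 2 h with compound, then infected 24 h with WSN-PB2-Nanoluc at MOI 0.02 and read by Nano-Glo luminescence. CC50 was measured by CellTiter-Glo.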

[7] = test system: Influenza A virus; experiment: Antiviral activity against Influenza A virus A/WSN/33(H1N1) infected in human A549 cells assessed as reduction in M mRNA level by smRNA FISH followed by fluorescence microscopy; assay type: functional, organism-based; conditions: A/WSN/1933(H1N1)
Outline: (§1)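 A549 cells on gelatin-coated coverslips were infected with WSN at MOI 2 for 8 h. Cells were fixed in 4% PFA, held in 70% ethanol for 12 h at 4 °C, and hybridized with M, HA or NS smRNA-FISH probes at 37 °C for 4 h. After a formamide/SSC wash, nuclei were stained with Hoechst and imaged by fluorescence microscopy.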

[8] = test system: Influenza A virus; experiment: Antiviral activity against Influenza A virus A/WSN/33(H1N1) infected in human A549 cells assessed as reduction in HA mRNA level by smRNA FISH followed by fluorescence microscopy; assay type: functional, organism-based; conditions: A/WSN/1933(H1N1); outline: as §1
[9] = test system: Influenza A virus; experiment: Antiviral activity against Influenza A virus A/WSN/33(H1N1) infected in human A549 cells assessed as reduction in NS mRNA level by smRNA FISH followed by fluorescence microscopy; assay type: functional, organism-based; conditions: A/WSN/1933(H1N1); outline: as §1
[10] = test system: Influenza A virus; experiment: Antiviral activity against Influenza A virus A/WSN/33(H1N1) infected in human A549 cells assessed as reduction in poly(A) RNA/GAPDH mRNA level at 1 uM by smRNA FISH followed by fluorescence microscopy; assay type: functional, organism-based; conditions: A/WSN/1933(H1N1)
[11] = test system: Influenza A virus; experiment: Antiviral activity against Influenza A virus A/WSN/33(H1N1) infected in human A549 cells assessed as reduction in HA mRNA level by qRT-PCR analysis; assay type: functional, organism-based; conditions: A/WSN/1933(H1N1)
Outline: (§2)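 A549 cells were pretreated for 1 h with 0.5 or 1 μM compound or 0.1% DMSO. They were then infected with A/WSN/33 at MOI 2 for 8 h with compound still present. Total RNA was isolated, reverse transcribed and analysed by qPCR for viral HA, NS1, M1 and M2 mRNA. Three independent experiments; mean ± SD.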

[12] = test system: Influenza A virus; experiment: Antiviral activity against Influenza A virus A/WSN/33(H1N1) infected in human A549 cells assessed as reduction in NS1 mRNA level by qRT-PCR analysis; assay type: functional, organism-based; conditions: A/WSN/1933(H1N1); outline: as §2
[13] = test system: Influenza A virus; experiment: Antiviral activity against Influenza A virus A/WSN/33(H1N1) infected in human A549 cells assessed as reduction in M1 mRNA level by qRT-PCR analysis; assay type: functional, organism-based; conditions: A/WSN/1933(H1N1); outline: as §2
[14] = test system: Influenza A virus; experiment: Antiviral activity against Influenza A virus A/WSN/33(H1N1) infected in human A549 cells assessed as reduction in M2 mRNA level by qRT-PCR analysis; assay type: functional, organism-based; conditions: A/WSN/1933(H1N1); outline: as §2
[15] = test system: Influenza A virus; experiment: Antiviral activity against Influenza A virus A/WSN/33(H1N1) infected in human Primary bronchial epithelial cells assessed as reduction in M1 mRNA level at 1 uM by qRT-PCR analysis; assay type: functional, organism-based; conditions: A/WSN/1933(H1N1), Primary bronchial epithelial cell
[16] = test system: Influenza A virus; experiment: Antiviral activity against Influenza A virus A/WSN/33(H1N1)-PB2-Nanoluc virus infected in human HCT-116 cells assessed as decrease in Nano-luc at 1 uM pretreated for 1 hr followed viral infection incubated for 24 hrs by Nano-Glo luminescence assay; assay type: functional, organism-based; conditions: A/WSN/1933(H1N1)
[17] = test system: Influenza A virus; experiment: Antiviral activity against Influenza A virus A/WSN/33(H1N1) infected in human A549 cells assessed as reduction in HA level at 1 uM pretreated for 8 hrs measured by Western blot analysis; assay type: functional, organism-based; conditions: A/WSN/1933(H1N1)
Outline: (§3)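 A549 cells were pretreated with 1 μM compound or 0.1% DMSO, then infected with A/WSN/33 at MOI 2 for 8 h. Lysates were analysed by western blot for viral proteins, with β-actin as loading control. Three independent experiments.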

[18] = test system: Influenza A virus; experiment: Antiviral activity against Influenza A virus A/WSN/33(H1N1) infected in human A549 cells assessed as reduction in NP level at 1 uM pretreated for 8 hrs measured by Western blot analysis; assay type: functional, organism-based; conditions: A/WSN/1933(H1N1); outline: as §3
[19] = test system: Influenza A virus; experiment: Antiviral activity against Influenza A virus A/WSN/33(H1N1) infected in human A549 cells assessed as reduction in M1 level at 1 uM pretreated for 8 hrs measured by Western blot analysis; assay type: functional, organism-based; conditions: A/WSN/1933(H1N1); outline: as §3
[20] = test system: Influenza A virus; experiment: Antiviral activity against Influenza A virus A/WSN/33(H1N1) infected in human A549 cells assessed as reduction in M mRNA level at 1 uM pretreated 1 hr before viral infection by smRNA FISH followed by fluorescence microscopy; assay type: functional, organism-based; conditions: A/WSN/1933(H1N1)
Outline: (§4)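 A549 cells received 1 μM compound either 1 h before infection or 1 h after infection. Infection was with WSN at MOI 2 for 8 h. Viral M mRNA was detected by smRNA-FISH and fluorescence microscopy.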

[21] = test system: Influenza A virus; experiment: Antiviral activity against Influenza A virus A/WSN/33(H1N1) infected in human A549 cells assessed as reduction in M mRNA level at 1 uM treated 1 hr after viral infection by smRNA FISH followed by fluorescence microscopy; assay type: functional, organism-based; conditions: A/WSN/1933(H1N1); outline: as §4
[22] = test system: Influenza A virus; experiment: Antiviral activity against Influenza A virus A/WSN/33(H1N1) infected in human A549 cells assessed as reduction in M1 protein level at 1 uM treated 1 hr after viral infection by Western blot analysis; assay type: functional, organism-based; conditions: A/WSN/1933(H1N1)
Outline: (§5)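 A549 cells received 1 μM compound 1 h before infection, or 1 h or 2 h after infection. Infection was with WSN at MOI 2 for 8 h. Lysates were analysed by western blot for viral proteins.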

[23] = test system: Influenza A virus; experiment: Antiviral activity against Influenza A virus A/WSN/33(H1N1) infected in human A549 cells assessed as reduction in NP protein level at 1 uM treated 1 hr after viral infection by Western blot analysis; assay type: functional, organism-based; conditions: A/WSN/1933(H1N1); outline: as §5
[24] = biological target: Hemagglutinin (Influenza A virus (A/Puerto Rico/8/1934(H1N1))) (UniProt P03452); experiment: Inhibition of Influenza A virus A/WSN/33(H1N1) hemagglutinin assessed as inhibition of HA-mediated chicken erythrocytes membrane fusion at 0.08 to 5 uM incubated for 30 mins pH 5 by hemolysis inhibition assay; conditions: Influenza A virus (A/WSN/1933(H1N1)), dose 0.08-5 µM
Outline: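 Chicken erythrocyte suspension was incubated on ice with WSN, with or without compound at a range of concentrations. The mixture was acidified to pH 5 and incubated at 37 °C for 30 min. NADH released by lysis was read at 340 as the fusion measure. Data are % of DMSO control; means of triplicates ± SD.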

[25] = test system: Influenza A virus; experiment: Antiviral activity against Influenza A virus wild-type A/WSN/1933 (H1N1) infected in human A549 cells assessed as log reduction in viral titer at 25 uM by standard plaque assay; assay type: functional, organism-based
Outline: (§6)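 A549 cells were infected in the absence or presence of 25 μM compound. For A/WSN/1933 the MOI was 0.01 and infection ran 24 h. For A/Panama/1999 the MOI was 0.1 and infection ran 48 h. Viral titers were determined by standard plaque assay.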

[26] = test system: Influenza A virus; experiment: Antiviral activity against Influenza A virus A/Vietnam/2506/2004 (H5N1) infected in human A549 cells assessed as log reduction in viral titer at 25 uM by standard plaque assay; assay type: functional, organism-based
[27] = test system: Influenza A virus; experiment: Antiviral activity against Influenza A virus A/Panama/1999 (H3N2) infected in human A549 cells assessed as log reduction in viral titer at 25 uM by standard plaque assay; assay type: functional, organism-based; outline: as §6

Chain of Hemagglutinin (Influenza A virus (A/Puerto Rico/8/1934(H1N1))) (P03452 whole entry, the tested form may be a part): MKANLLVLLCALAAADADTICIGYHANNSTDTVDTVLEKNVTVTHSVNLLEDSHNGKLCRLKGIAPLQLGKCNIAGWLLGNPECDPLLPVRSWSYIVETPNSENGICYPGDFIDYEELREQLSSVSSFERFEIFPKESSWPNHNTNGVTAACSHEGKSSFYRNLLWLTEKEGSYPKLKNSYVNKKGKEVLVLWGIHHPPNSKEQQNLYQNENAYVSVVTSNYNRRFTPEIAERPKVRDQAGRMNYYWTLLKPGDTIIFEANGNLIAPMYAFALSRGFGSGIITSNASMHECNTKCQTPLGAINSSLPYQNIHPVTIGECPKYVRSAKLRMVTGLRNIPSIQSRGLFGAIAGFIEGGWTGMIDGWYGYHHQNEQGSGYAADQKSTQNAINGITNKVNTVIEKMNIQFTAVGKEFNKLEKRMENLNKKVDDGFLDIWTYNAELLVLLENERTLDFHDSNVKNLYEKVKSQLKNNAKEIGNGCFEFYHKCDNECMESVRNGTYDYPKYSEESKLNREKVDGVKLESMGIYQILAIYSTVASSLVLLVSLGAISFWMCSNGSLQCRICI

## C#CCCC1(CCOC(=O)Cc2ccc(N(CC)S(=O)(=O)c3cc(Cl)ccc3Cl)cc2)N=N1
[1]
  CC10: > 25 µM
[2]
  IC50: > 5 µM

## CCN(c1ccc(F)cc1F)S(=O)(=O)c1cc(Cl)ccc1Cl
[3]
  Activity: Active
[4]
  Activity: inactive
[5]
  IC50: 0.052 µM
  IC90: 0.9 µM
[1]
  CC10: > 5 µM
  CC50: > 5 µM
[6]
  selectivity ratio: > 96

## C#CCN(c1cccc(N=[N+]=[N-])c1)S(=O)(=O)c1cc(Cl)ccc1Cl
[1]
  CC10: > 25 µM
[2]
  IC50: 136 µM

## O=S(=O)(c1cc(Cl)ccc1Cl)N1CCCc2cc(Cl)ccc21
[1]
  CC10: > 5 µM
[2]
  IC50: > 5 µM

## CCN(C(=O)c1cc(Cl)ccc1Cl)c1ccc(Cl)cc1C
[1]
  CC10: > 5 µM
[2]
  IC50: > 5 µM

## C#CCCC1(CCN(c2ccc(Cl)cc2C)S(=O)(=O)c2cc(Cl)ccc2Cl)N=N1
[1]
  CC10: > 25 µM
[2]
  IC50: > 5 µM

## CCN(c1ccccc1C)S(=O)(=O)c1cc(Cl)ccc1Cl
[7]
  Activity: Active
[8]
  Activity: Active
[9]
  Activity: Active
[10]
  Activity: inactive
[11]
  Activity: Active
[12]
  Activity: Active
[13]
  Activity: Active
[14]
  Activity: Active
[15]
  Activity: Active
[16]
  IC50: 16.8 µM
[17]
  Activity: Active
[18]
  Activity: Active
[19]
  Activity: Active
[20]
  Activity: Active
[21]
  Activity: Active
[22]
  Activity: Active
[23]
  Activity: Active
[24]
  Activity: Active
[25]
  Activity: Active
[26]
  Activity: Active
[27]
  Activity: Active
[3]
  Activity: Active
[4]
  Activity: inactive
[5]
  IC50: 0.04 µM
  IC90: 1.2 µM
[1]
  CC10: > 25 µM
  CC50: > 25 µM
[6]
  selectivity ratio: > 625

## O=S(=O)(c1cc(Cl)ccc1Cl)N1CCc2cc(Cl)ccc21
[1]
  CC10: > 5 µM
[2]
  IC50: > 5 µM

## CCN(c1ccc(Cl)cc1C)S(=O)(=O)c1cc(Cl)ccc1Cl
[3]
  Activity: Active
[4]
  Activity: Active
[5]
  IC50: 0.034 µM
  IC90: 0.5 µM
[1]
  CC10: > 5 µM
  CC50: > 5 µM
[6]
  selectivity ratio: > 147
